Experiments:
[1] = system: Human alphaherpesvirus 3; experiment: Effective concentration of compound against Varicella-Zoster Virus (VZV); Range is 0.06-0.12 uM; assay type: functional, organism-based
[2] = system: Human alphaherpesvirus 3; experiment: Effective concentration against TK- Varicella-Zoster Virus (VZV) YS/R strain; assay type: functional, organism-based
[3] = system: HFF; experiment: Cytotoxic concentration for 50% inhibition of cell growth of HSV-2 infected HFF cells determined by CPE assay; assay type: functional; conditions: Homo sapiens
[4] = system: Human alphaherpesvirus 3; experiment: Effective concentration against TK- Varicella-Zoster Virus (VZV) 07/1 strain; assay type: functional, organism-based
[5] = species on record: Homo sapiens; experiment: Inhibitory concentration required to reduce HSV-2 induced cytopathogenic effect in human skin fibroblast; assay type: functional, organism-based
[6] = system: Human alphaherpesvirus 3; experiment: Antiviral activity against YS strain of thymidine kinase positive(TK+) Varicella-Zoster Virus (VZV); assay type: functional, organism-based
[7] = Inhibitory activity against HSV-1-TK transfected osteosarcoma cells; assay type: functional
Summary of the method: (§1)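 Osteosarcoma lines (143B-TK⁻ with 0.1 mg/mL 5-BrdU selection; MG-63-hTK1; 143B-TK⁺-HSV1-WT with HAT) grown in MEM/10% FCS. Seeded at 2 × 10³ (143B lines) or 1.5 × 10³ (MG-63) cells/well, exposed to five concentrations over 0.5–500 μM for 4.5 days at 37 °C/5% CO₂. XTT added for 9 h, A450 (ref 750 nm) read against untreated wells. Three independent series in triplicate.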

[8] = system: Human alphaherpesvirus 3; experiment: Cytotoxic concentration that causes growth inhibition of VZV infected Osteosarcoma cells; assay type: functional
[9] = Cytotoxic concentration that produces 50% inhibition of cell growth.; assay type: functional
[10] = Catalytic rate constant was determined; assay type: ADME
[11] = system: Human alphaherpesvirus 3; experiment: Antiviral activity against YS/R strain of thymidine kinase negative(TK-) Varicella-Zoster Virus (VZV); assay type: functional, organism-based
[12] = system: Human alphaherpesvirus 3; experiment: Effective concentration against TK+ Varicella-Zoster Virus (VZV)YS strain; assay type: functional, organism-based
[13] = Cytotoxic concentration against non transfected osteosarcoma cells non transfected (MG-63-hTK1); assay type: functional; summary of the method: as §1
[14] = system: Human alphaherpesvirus 3; experiment: Effective concentration against TK+ Varicella-Zoster Virus (VZV) OKA strain; assay type: functional, organism-based
[15] = system: Human alphaherpesvirus 2; experiment: Inhibitory concentration required to reduce HSV-2 induced cytopathogenic effect (CPE) by 50 % in HFF cells; assay type: functional, organism-based; conditions: Human alphaherpesvirus 2, HFF
[16] = species on record: Homo sapiens; experiment: Inhibitory concentration required to reduce HSV-1 induced cytopathogenic effect (CPE) in human skin fibroblast; assay type: functional, organism-based
[17] = system: Thymidine kinase (Herpes simplex virus type 1); experiment: Catalytic turnover constant against HSV-1 thymidine kinase
[18] = Cytotoxic concentration against HSV-1 TK- transfected osteosarcoma cells; assay type: functional; conditions: Human alphaherpesvirus 1; summary of the method: as §1
[19] = Minimum cytotoxic concentration that causes microscopically detectable alterations of cell morphology; assay type: functional
[20] = Inhibition constant against HSV-1 TK; assay type: functional, herpes simplex virus
[21] = system: HFF; experiment: Cytotoxic concentration for 50% inhibition of cell growth of HSV-1 infected HFF cells determined by CPE assay; assay type: functional; conditions: Homo sapiens
[22] = system: Human alphaherpesvirus 3; experiment: Antiviral activity against OKA strain of thymidine kinase positive(TK+) Varicella-Zoster Virus (VZV); assay type: functional, organism-based
[23] = system: Human alphaherpesvirus 1; experiment: Inhibitory concentration required to reduce HSV-1 induced cytopathogenic effect (CPE) by 50 % in HFF cells; assay type: functional, organism-based, herpes simplex virus; conditions: Human alphaherpesvirus 1, HFF
[24] = system: Human alphaherpesvirus 3; experiment: Antiviral activity against 07/1 strain of thymidine kinase negative (TK-) Varicella-Zoster Virus (VZV); assay type: functional, organism-based
[25] = Cytotoxic concentration against HSV-1 TK-transfected osteosarcoma cells; assay type: functional; conditions: Human alphaherpesvirus 1; summary of the method: as §1
[26] = system: Human alphaherpesvirus 3; experiment: Minimum cytotoxic concentration that causes alterations of VZV infected Osteosarcoma cell morphology; assay type: functional
[27] = species on record: Homo sapiens; experiment: Cytotoxic concentration that produces 50% growth inhibition of human skin fibroblast in CPE assay; assay type: functional
[28] = species on record: Homo sapiens; experiment: Cytotoxic concentration that produces 50% growth inhibition of human skin fibroblast in VPR assay; assay type: functional
[29] = species on record: Homo sapiens; experiment: Cytotoxic concentration that produces 50% growth inhibition of human skin fibroblast infected with HSV-1; assay type: functional
[30] = system: HFF; experiment: Cytotoxic concentration for 50% inhibition of cell growth of HSV-1 infected HFF cells determined by VPR assay; assay type: functional; conditions: Homo sapiens
[31] = system: HFF; experiment: Inhibitory concentration for HSV-1 plaque reduction (VPR) by 50% in HFF cells; assay type: functional, cell-based; conditions: Homo sapiens
[32] = species on record: Homo sapiens; experiment: Inhibitory concentration required to reduce HSV-1 induced virus plaque reduction (VPR) in human skin fibroblast; assay type: functional, organism-based
[33] = system: HFF; experiment: Inhibitory concentration for HSV-2 plaque reduction (VPR) by 50% in HFF cells; assay type: functional, cell-based; conditions: Homo sapiens
[34] = system: HFF; experiment: Cytotoxic concentration for 50% inhibition of cell growth of HSV-2 infected HFF cells determined by VPR assay; assay type: functional; conditions: Homo sapiens
Summary of the method: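 Run in virus-infected HFF cells within the plaque reduction assay set-up. […] The value was converted from μg/mL to μM.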

[35] = species on record: Homo sapiens; experiment: Inhibitory concentration required to reduce HSV-2 induced virus plaque reduction (VPR) in human skin fibroblast; assay type: functional, organism-based

Row | EC50 [15] [nM] | Ki [20] [nM] | EC50 [23] [nM] | Compound | EC50 [2] [nM] | CC50 [3] [nM] | EC50 [4] [nM] | EC50 [5] [nM] | EC50 [6] [nM] | CC50 [8] [nM] | CC50 [9] [nM] | EC50 [11] [nM] | EC50 [12] [nM] | EC50 [14] [nM] | EC50 [16] [nM] | MCC [19] [µM] | CC50 [21] [nM] | EC50 [22] [nM] | EC50 [24] [nM] | MCC [26] [µM] | also measured
1 |  |  |  | O=c1[nH]c(=O)n([C@H]2C[C@@H](CO)[C@H](O)C2)cc1/C=C/Br |  |  |  |  |  |  |  |  |  |  |  |  |  |  |  |  | EC50 [1]: 120 nM
2 | 9060 | 85800 | > 275000 | O=c1[nH]c(=O)n([C@H]2C[C@H](O)[C@]3(CO)C[C@H]23)cc1I | 3000 | > 275000 | > 5000 | 9060 | 120 | > 200000 | > 200000 | 3000 | 120 | 160 | > 275000 | > 5 | > 275000 | 160 | > 5000 | > 5 | CC50 [7]: 25000 nM; k cat [10]: 0.14 s⁻¹; CC50 [13]: 300000 nM; k cat [17]: 0.14 s⁻¹; CC50 [18]: > 500000 nM; CC50 [25]: 25000 nM; CC50 [27]: > 275000 nM
3 | 350 | 16100 | 120 | Cc1cn([C@H]2C[C@H](O)[C@]3(CO)C[C@H]23)c(=O)[nH]c1=O [(NORTH)-METHANOCARBATHYMIDINE] |  | > 396000 |  | 350 |  |  |  |  |  |  | 120 |  | > 396000 |  |  |  | CC50 [28]: > 79000 nM; CC50 [29]: > 396000 nM; CC50 [30]: > 79000 nM; EC50 [31]: 40 nM; EC50 [32]: 40 nM; EC50 [33]: 470 nM; CC50 [34]: > 79000 nM; EC50 [35]: 470 nM
4 |  |  |  | O=c1[nH]c(=O)n([C@H]2C[C@H](O)[C@@H](CO)O2)cc1/C=C/Br [BRIVUDINE] | > 150000 |  | > 150000 |  | 8 | > 400000 | > 400000 | > 150000 | 8 | 5 |  | > 150 |  | 5 | > 150000 | > 150 | 
